Results: ChEMBL document CHEMBL1145518, “Potent immune-modulating and anticancer effects of NKT cell stimulatory glycolipids” (2007)
Active and inactive are the calls of the source. The rule behind the calls is not given here.

What was measured:
[1] = system: dendritic; assay: Activation of TCR in human immature dendritic cells assessed as increase in CD3epsilon phosphorylation; type: cell-based
How it was run: (§1)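 Human HeLa, HeLa-CD1d or autologous immature DCs were loaded with glycolipid at 10 μg/ml, or DMSO, for 2 h. Then 3 × 10^5 naïve CD161+/CD3+ NKT cells were added; these were bead-isolated and kept in 100 units/ml IL-2. After 5–10 min the cells were washed and lysed at 4°C. Phospho-CD3ε, ERK1/2 (Thr-185/Tyr-187) and CREB (Ser-133) were read by Luminex bead assay as median fluorescence normalized to total protein, expressed as fold over 1% DMSO.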

[2] = system: Mus musculus; assay: Induction of IFN-gamma secretion in BALB/c mouse serum at 2 ug, iv after 18 hrs relative to control; type: functional
How it was run: (§2)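 BALB/c mice received an i.v. injection of 100 μl of glycolipid diluted to 20 μg/ml in saline from DMSO stock, with 1% DMSO as vehicle. Serum cytokines/chemokines were measured at 2 and 18 h after injection.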

[3] = Induction of MCP1 secretion in human CD161+ CD3+ NKT cells at 10 ug/ml after 18 hrs relative to basal level; type: functional
How it was run: (§3)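 Human Vα24i NKT cell lines were expanded for 10 days on irradiated (3,000 rad) autologous immature DCs with 10 units/ml IL-2. The cells (1 × 10^5) were cocultured with 5 × 10^4 irradiated immature CD14+ DCs plus glycolipid at 10 μg/ml. Supernatants were collected at 18 h and read on a 22-plex Luminex bead panel. Triplicates, mean ± SD.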

[4] = system: HeLa; assay: Activation of TCR in human HeLa cells overexpressing CD1d assessed as increase in CREB phosphorylation; type: cell-based; how it was run: as §1
[5] = system: Mus musculus; assay: Induction of IL1-beta secretion in BALB/c mouse serum at 2 ug, iv after 18 hrs relative to control; type: functional; how it was run: as §2
[6] = system: Mus musculus; assay: Induction of IL6 secretion in BALB/c mouse serum at 2 ug, iv after 2 hrs relative to control; type: functional; how it was run: as §2
[7] = system: Mus musculus; assay: Activation of B cells in BALB/c mouse at 2 ug, iv after 72 hrs by flow cytometry; type: functional, organism-based
[8] = Induction of GM-CSF secretion in human CD161+ CD3+ NKT cells at 10 ug/ml after 18 hrs relative to basal level; type: functional; how it was run: as §3
[9] = system: NKT; assay: Stimulation of cell expansion of human invariant CD161+/ Valpha24+/ CD56+/ CD3+ NKT cells by flow cytometry method; type: functional, cell-based
How it was run: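 CD56+ NK/NKT mixtures (2 × 10^6) were isolated from human leukopaks with anti-CD56 microbeads. They were cocultured with 4 × 10^5 autologous immature CD14+ DCs pulsed with glycolipid at 3 μg/ml, or with 0.3% DMSO, on day 2 for 18 h. Suspension cells were then transferred and kept in 100 units/ml IL-2 with fresh medium every 3 days. On day 9, CD161+/Vα24TCR+ cells were gated by flow cytometry and total Vα24i NKT cells counted. Triplicates, mean ± SD.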

[10] = Induction of IL4 secretion in human CD161+ CD3+ NKT cells at 10 ug/ml after 18 hrs relative to basal level; type: functional; how it was run: as §3
[11] = system: Mus musculus; assay: Induction of TNFalpha secretion in BALB/c mouse serum at 2 ug, iv after 18 hrs relative to control; type: functional; how it was run: as §2
[12] = Promotion of maturation of human dendritic cells assessed as increase in CD86 expression at 3 ug/ml after 48 hrs; type: functional, cell-based; details: Dendritic cell
How it was run: (§4)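 Immature DCs were derived from leukopak CD14+ cells by 2 days in 300 units/ml GM-CSF plus 100 units/ml IL-4. DCs (2 × 10^6) were incubated with glycolipid at 3 μg/ml or vehicle for 48 h. Surface CD40, CD80, CD83, CD86 and HLA-DR were measured by flow cytometry as mean fluorescence intensity.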

[13] = Promotion of maturation of human dendritic cells assessed as increase in HLA-DR expression at 3 ug/ml after 48 hrs; type: functional, cell-based; details: Dendritic cell; how it was run: as §4
[14] = Promotion of maturation of human dendritic cells assessed as increase in CD83 expression at 3 ug/ml after 48 hrs; type: functional, cell-based; details: Dendritic cell; how it was run: as §4
[15] = system: Mus musculus; assay: Activation of natural killer cells in BALB/c mouse at 2 ug, iv after 72 hrs by flow cytometry; type: functional, organism-based
How it was run: (§5)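 BALB/c mice (n = 4/group) were given 100 μl of glycolipid at 20 μg/ml in saline i.v., or 100 μl of 1% DMSO. Spleens were harvested after 72 h and splenocyte subsets counted by flow cytometry: mature DCs as CD11c+/CD80+/CD86+, activated NK as U5A2-13Ag+/CD3−/CD69+, activated NKT as U5A2-13Ag+/CD3+/CD69+. Assays were run in duplicate, mean ± SD.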

[16] = Promotion of maturation of human dendritic cells assessed as increase in CD40 expression at 3 ug/ml after 48 hrs; type: functional, cell-based; details: Dendritic cell; how it was run: as §4
[17] = Promotion of maturation of human dendritic cells assessed as increase in CD80 expression at 3 ug/ml after 48 hrs; type: functional, cell-based; details: Dendritic cell; how it was run: as §4
[18] = system: Mus musculus; assay: Activation of NKT cells in BALB/c mouse at 2 ug, iv after 72 hrs by flow cytometry; type: functional, organism-based; how it was run: as §5

## CCCCCCCCCCCCCCCCCCCCCCCCCC(=O)N[C@@H](CO[C@H]1O[C@H](CO)[C@H](O)[C@H](O)[C@H]1O)[C@H](O)[C@H](O)CCCCCCCCCCCCCC [RGI-7000]
[1]
  Activity: 10.8
[2]
  Activity: 300
[3]
  Activity: 0.9
[4]
  Activity: 32
[5]
  Activity: 7.8
[6]
  Activity: 5.5
[7]
  Activity: Active
[8]
  Activity: 3.5
[9]
  Activity: Active
[10]
  Activity: 3.9
[11]
  Activity: 51

## CCCCCCCCCCCCCCCCCCCCCCCCCC(=O)N[C@@H](CO[C@H]1O[C@H](CO)[C@H](O)[C@H](O)[C@H]1O)[C@H](O)[C@H](O)CCc1ccccc1
[1]
  Activity: 17.3
[2]
  Activity: 122.5
[3]
  Activity: 2
[12]
  Activity: Active
[4]
  Activity: 41
[5]
  Activity: 3.4
[6]
  Activity: 6.3
[13]
  Activity: Active
[14]
  Activity: Active
[8]
  Activity: 4.3
[15]
  Activity: Active
[16]
  Activity: Active
[10]
  Activity: 2.7
[17]
  Activity: Active
[18]
  Activity: Active
[11]
  Activity: 2.3
